Test results published in ChEMBL document CHEMBL3259574, “Environmentally benign synthesis and antimicrobial study of novel chalcogenophosphates” (Bioorg Med Chem Lett, 2014).

Assays:
Staphylococcus aureus = assay: Antimicrobial activity against Staphylococcus aureus MTCC1430 assessed as zone diameter at 100 ug/ml after 24 hrs incubation by agar diffusion as say cup method; format: functional; conditions: MTCC1430, 24 h, read-out: DIZ
Outline: (§1)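 Agar cup diffusion on nutrient agar plates. Solidified plates were spread with 0.1% cell suspension (10^6 CFU/mL) of the test organism and held 15 min, then 6 mm wells were cut. Samples at 100 µg/mL in DMSO went into the wells, and plates were incubated 24 h at 30–35 °C. Inhibition zone diameter was measured in mm by digital vernier caliper. Triplicate parallel sets gave mean ± standard deviation, compared by ANOVA with Tukey test (P < 0.01).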

Candida albicans = assay: Antimicrobial activity against Candida albicans MTCC227 assessed as zone diameter at 100 ug/ml after 24 hrs incubation by agar diffusion as say cup method; format: functional; conditions: MTCC227, 24 h, read-out: DIZ; outline: as §1
Vigna mungo = assay: Toxicity in mung seed germination assessed as seedling fresh weight; format: organism-based; conditions: in vivo
Cicer arietinum [1] = assay: Toxicity in gram seed germination assessed as seedling length; format: organism-based; conditions: in vivo
Escherichia coli = assay: Antimicrobial activity against Escherichia coli MTCC1610 assessed as zone diameter at 100 ug/ml after 24 hrs incubation by agar diffusion as say cup method; format: functional; conditions: MTCC1610, 24 h, read-out: DIZ; outline: as §1
Bacillus subtilis = assay: Antimicrobial activity against Bacillus subtilis MTCC121 assessed as zone diameter at 100 ug/ml after 24 hrs incubation by agar diffusion as say cup method; format: functional; conditions: MTCC121, 24 h, read-out: DIZ; outline: as §1
Pseudomonas aeruginosa = assay: Antimicrobial activity against Pseudomonas aeruginosa MTCC424 assessed as zone diameter at 100 ug/ml after 24 hrs incubation by agar diffusion as say cup method; format: functional; conditions: MTCC424, 24 h, read-out: DIZ; outline: as §1
Cicer arietinum [2] = assay: Toxicity in gram seed germination assessed as seedling fresh weight; format: organism-based; conditions: in vivo
Pisum sativum [3] = assay: Toxicity in pea seed germination assessed as seedling length; format: organism-based; conditions: lathyrus oleraceus, in vivo
Pisum sativum [4] = assay: Toxicity in pea seed germination assessed as seedling fresh weight; format: organism-based; conditions: lathyrus oleraceus, in vivo

Compound | zone of inhibition at 100 µg/mL (Staphylococcus aureus) [mm] | zone of inhibition at 100 µg/mL (Candida albicans) [mm] | Activity (Vigna mungo) | Activity (Cicer arietinum [1]) | zone of inhibition at 100 µg/mL (Escherichia coli) [mm] | zone of inhibition at 100 µg/mL (Bacillus subtilis) [mm] | zone of inhibition at 100 µg/mL (Pseudomonas aeruginosa) [mm] | Activity (Cicer arietinum [2]) | Activity (Pisum sativum [3]) | Activity (Pisum sativum [4])
CCOP(=O)(OCC)[Se]c1ccccc1 | 30.2 | 34 | Non-toxic | Non-toxic | 24.3 | 31.6 | 32.1 | Non-toxic | Non-toxic | Non-toxic
CC(C)OP(=O)(OC(C)C)[Se]c1ccccc1 | 30.5 | 38.6 | Non-toxic | Non-toxic | 35.1 | 33.1 | 33.4 | Non-toxic | Non-toxic | Non-toxic
O=P(OCc1ccccc1)(OCc1ccccc1)Sc1ccccc1 | 25.1 | 28.1 |  |  | 22.9 | 19.8 | 25.4 |  |  | 
COP(=O)(OC)[Se]c1ccccc1 | 28.4 | 28.3 |  |  | 22.5 | 22.1 | 25.6 |  |  | 
CCOP(=O)(OCC)Sc1ccccc1 | 22.5 | 26.4 | Non-toxic | Non-toxic | 21 | 20.6 | 23.6 | Non-toxic | Non-toxic | Non-toxic
O=C(N[C@H](CO)[C@H](O)c1ccc([N+](=O)[O-])cc1)C(Cl)Cl [CHLORAMPHENICOL] | 30.9 |  |  |  | 35 | 33.4 | 33.6 |  |  | 
O=P(OCc1ccccc1)(OCc1ccccc1)[Se]c1ccccc1 | 20.3 | 25.9 |  |  | 27.3 | 23.4 | 24.3 |  |  | 
